Measurements taken from ChEMBL document CHEMBL4049410, “Novel benzimidazolyl tetrahydroprotoberberines: Design, synthesis, antimicrobial evaluation and multi-targeting exploration” (2017).
Converted amounts (≈) assume the structure as drawn.

Key:
Staphylococcus aureus [1] = assay: Antibacterial activity against methicillin-resistant Staphylococcus aureus N315 after 24 hrs by two-fold serial dilution assay; assay type: functional; settings: Staphylococcus aureus, N315, 24 h; read-out: MIC
Bacillus subtilis = assay: Antibacterial activity against Bacillus subtilis after 24 hrs by two-fold serial dilution assay; assay type: functional; settings: Bacillus subtilis, 24 h; read-out: MIC
Summary of the method: (§1)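 Twofold serial broth dilution following NCCLS guidance, with Chloromycin, Norfloxacin and Fluconazole as positive controls. MIC in μM is the lowest concentration giving complete inhibition of visible bacterial or fungal growth.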

Micrococcus luteus = assay: Antibacterial activity against Micrococcus luteus ATCC 4698 after 24 hrs by two-fold serial dilution assay; assay type: functional, NCTC 2665; settings: Micrococcus luteus, NCTC 2665, 24 h; read-out: MIC; summary of the method: as §1
Staphylococcus aureus [2] = assay: Antibacterial activity against Staphylococcus aureus ATCC 25923 after 24 hrs by two-fold serial dilution assay; assay type: functional; settings: Staphylococcus aureus, ATCC 25923, 24 h; read-out: MIC; summary of the method: as §1
Escherichia coli [3] = assay: Antibacterial activity against Escherichia coli JM109 after 24 hrs by two-fold serial dilution assay; assay type: functional; settings: Escherichia coli, JM109, 24 h; read-out: MIC; summary of the method: as §1
Escherichia coli [4] = assay: Antibacterial activity against Escherichia coli DH52 after 24 hrs by two-fold serial dilution assay; assay type: functional; settings: Escherichia coli, DH52, 24 h; read-out: MIC; summary of the method: as §1
Shigella dysenteriae = assay: Antibacterial activity against Shigella dysenteriae after 24 hrs by two-fold serial dilution assay; assay type: functional; settings: Shigella dysenteriae, 24 h; read-out: MIC
Pseudomonas aeruginosa = assay: Antibacterial activity against Pseudomonas aeruginosa after 24 hrs by two-fold serial dilution assay; assay type: functional; settings: Pseudomonas aeruginosa, 24 h; read-out: MIC; summary of the method: as §1
Salmonella typhi = assay: Antibacterial activity against Bacillus typhi after 24 hrs by two-fold serial dilution assay; assay type: functional, Salmonella enterica subsp. enterica serovar Typhi; settings: Salmonella enterica, 24 h; read-out: MIC
Proteus vulgaris = assay: Antibacterial activity against Bacillus proteus ATCC 13315 after 24 hrs by two-fold serial dilution assay; assay type: functional; settings: Proteus vulgaris, ATCC 13315, 24 h; read-out: MIC; summary of the method: as §1
Pichia norvegensis = assay: Antifungal activity against Candida mycoderma after 24 hrs by two-fold serial dilution assay; assay type: functional; settings: Pichia norvegensis, 24 h; read-out: MIC; summary of the method: as §1
Cyberlindnera jadinii = assay: Antifungal activity against Candida utilis after 24 hrs by two-fold serial dilution assay; assay type: functional; settings: Williopsis jadinii, 24 h; read-out: MIC; summary of the method: as §1
Saccharomyces cerevisiae = assay: Antifungal activity against Saccharomyces cerevisiae after 24 hrs by two-fold serial dilution assay; assay type: functional; settings: Saccharomyces cerevisiae, 24 h; read-out: MIC; summary of the method: as §1
Aspergillus flavus = assay: Antifungal activity against Aspergillus flavus after 24 hrs by two-fold serial dilution assay; assay type: functional; settings: Aspergillus flavus, 24 h; read-out: MIC; summary of the method: as §1
Candida albicans = assay: Antifungal activity against Candida albicans ATCC 76615 after 24 hrs by two-fold serial dilution assay; assay type: functional; settings: Candida albicans, ATCC 76615, 24 h; read-out: MIC; summary of the method: as §1

Compound	MIC (Staphylococcus aureus [1]) [µM]	MIC (Bacillus subtilis) [µM]	MIC (Micrococcus luteus) [µM]	MIC (Staphylococcus aureus [2]) [µM]	MIC (Escherichia coli [3]) [µM]	MIC (Escherichia coli [4]) [µM]	MIC (Shigella dysenteriae) [µM]	MIC (Pseudomonas aeruginosa) [µM]	MIC (Salmonella typhi) [µM]	MIC (Proteus vulgaris) [µM]	MIC (Pichia norvegensis) [µM]	MIC (Cyberlindnera jadinii) [µM]	MIC (Saccharomyces cerevisiae) [µM]	MIC (Aspergillus flavus) [µM]	MIC (Candida albicans) [µM]
COc1cc(-c2nc3ccccc3n2Cc2ccccc2Cl)c2c(c1O)CN1CCc3cc4c(cc3C1C2)OCO4 (stereo not given)	23.6 (≈ 13.4 µg/mL)	188 (≈ 107 µg/mL)	23.6 (≈ 13.4 µg/mL)	9.4 (≈ 5.32 µg/mL)	4.7 (≈ 2.66 µg/mL)	23.6 (≈ 13.4 µg/mL)	28.3 (≈ 16 µg/mL)	23.6 (≈ 13.4 µg/mL)	37.7 (≈ 21.3 µg/mL)	47.1 (≈ 26.7 µg/mL)	47.1 (≈ 26.7 µg/mL)	18.9 (≈ 10.7 µg/mL)	23.6 (≈ 13.4 µg/mL)	11.8 (≈ 6.68 µg/mL)	56.5 (≈ 32 µg/mL)
CCCn1c(-c2cc(OC)c(O)c3c2CC2c4cc5c(cc4CCN2C3)OCO5)nc2ccccc21 (stereo not given)	55.2 (≈ 26.7 µg/mL)	110 (≈ 53.3 µg/mL)	110 (≈ 53.3 µg/mL)	44.1 (≈ 21.3 µg/mL)	110 (≈ 53.3 µg/mL)	110 (≈ 53.3 µg/mL)	265 (≈ 128 µg/mL)	66.2 (≈ 32 µg/mL)	27.6 (≈ 13.3 µg/mL)	22.1 (≈ 10.7 µg/mL)	13.8 (≈ 6.67 µg/mL)	27.6 (≈ 13.3 µg/mL)	132 (≈ 64 µg/mL)	66.2 (≈ 32 µg/mL)	22.1 (≈ 10.7 µg/mL)
CCn1c(-c2cc(OC)c(O)c3c2CC2c4cc5c(cc4CCN2C3)OCO5)nc2ccccc21 (stereo not given)	14.2 (≈ 6.67 µg/mL)	34.1 (≈ 16 µg/mL)	28.4 (≈ 13.3 µg/mL)	28.4 (≈ 13.3 µg/mL)	28.4 (≈ 13.3 µg/mL)	136 (≈ 64 µg/mL)	136 (≈ 64 µg/mL)	68.2 (≈ 32 µg/mL)	14.2 (≈ 6.67 µg/mL)	56.8 (≈ 26.7 µg/mL)	56.8 (≈ 26.7 µg/mL)	34.1 (≈ 16 µg/mL)	22.7 (≈ 10.7 µg/mL)	56.8 (≈ 26.7 µg/mL)	17 (≈ 7.98 µg/mL)
COc1ccc2c(c1O)CN1CCc3cc4c(cc3C1C2)OCO4 (stereo not given)	1310 (≈ 427 µg/mL)	1570 (≈ 512 µg/mL)	1570 (≈ 512 µg/mL)	787 (≈ 256 µg/mL)	656 (≈ 213 µg/mL)	1570 (≈ 512 µg/mL)	1570 (≈ 512 µg/mL)	787 (≈ 256 µg/mL)	787 (≈ 256 µg/mL)	1310 (≈ 427 µg/mL)	164 (≈ 53.3 µg/mL)	1050 (≈ 341 µg/mL)	1570 (≈ 512 µg/mL)	656 (≈ 213 µg/mL)	524 (≈ 171 µg/mL)
CCCCCCCCn1c(-c2cc(OC)c(O)c3c2CC2c4cc5c(cc4CCN2C3)OCO5)nc2ccccc21 (stereo not given)	231 (≈ 128 µg/mL)	57.8 (≈ 32 µg/mL)	48.2 (≈ 26.7 µg/mL)	14.4 (≈ 7.97 µg/mL)	116 (≈ 64 µg/mL)	24.1 (≈ 13.3 µg/mL)	77.1 (≈ 42.7 µg/mL)	38.5 (≈ 21.3 µg/mL)	24.1 (≈ 13.3 µg/mL)	9.6 (≈ 5.32 µg/mL)	4.8 (≈ 2.66 µg/mL)	24.1 (≈ 13.3 µg/mL)	96.3 (≈ 53.3 µg/mL)	28.9 (≈ 16 µg/mL)	28.9 (≈ 16 µg/mL)
